Activity calls are given as the source filed them. No cut-off for these calls is given here.
Columns and labels:
[1] = target: T1, Multidrug efflux pump subunit AcrB (Escherichia coli (strain K12)) (UniProt P31224); experiment: Inhibition of AcrB in wild-type drug-resistant Escherichia coli […] assessed as potentiation of chloramphenicol-induced antimicrobial activity by measuring chloramphenicol MIC at 128 ug/ml by checkerboard titration method (Rvb =16 ug/ml)
T1 sequence (whole entry): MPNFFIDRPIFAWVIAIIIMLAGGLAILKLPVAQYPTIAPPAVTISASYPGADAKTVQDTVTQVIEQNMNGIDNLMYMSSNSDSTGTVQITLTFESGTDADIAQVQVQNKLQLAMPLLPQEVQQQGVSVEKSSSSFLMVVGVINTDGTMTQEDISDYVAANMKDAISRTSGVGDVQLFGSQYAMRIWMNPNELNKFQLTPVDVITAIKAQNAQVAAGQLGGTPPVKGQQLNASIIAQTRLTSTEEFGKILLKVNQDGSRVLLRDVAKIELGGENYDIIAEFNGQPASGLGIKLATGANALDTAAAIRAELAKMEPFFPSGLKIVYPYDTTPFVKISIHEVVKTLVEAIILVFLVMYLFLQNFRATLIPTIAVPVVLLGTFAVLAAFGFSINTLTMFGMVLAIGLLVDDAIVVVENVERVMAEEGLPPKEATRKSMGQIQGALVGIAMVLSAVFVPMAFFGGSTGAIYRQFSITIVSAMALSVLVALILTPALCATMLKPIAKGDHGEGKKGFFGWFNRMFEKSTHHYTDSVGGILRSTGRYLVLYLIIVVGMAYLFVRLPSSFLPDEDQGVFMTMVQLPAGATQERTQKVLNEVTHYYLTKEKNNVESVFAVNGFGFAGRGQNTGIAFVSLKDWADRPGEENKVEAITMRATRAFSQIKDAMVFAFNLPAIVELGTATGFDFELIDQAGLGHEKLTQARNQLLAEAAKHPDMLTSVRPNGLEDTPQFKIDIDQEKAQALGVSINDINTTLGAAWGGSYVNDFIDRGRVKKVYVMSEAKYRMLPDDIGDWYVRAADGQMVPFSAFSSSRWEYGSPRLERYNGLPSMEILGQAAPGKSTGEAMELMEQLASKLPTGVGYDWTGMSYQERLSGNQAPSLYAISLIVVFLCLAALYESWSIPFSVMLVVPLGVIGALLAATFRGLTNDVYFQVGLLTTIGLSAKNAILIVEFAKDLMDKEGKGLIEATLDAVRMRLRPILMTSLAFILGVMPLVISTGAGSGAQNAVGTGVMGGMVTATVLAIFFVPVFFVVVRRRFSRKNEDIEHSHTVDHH

[2] = target: T1, Multidrug efflux pump subunit AcrB (Escherichia coli (strain K12)); experiment: Inhibition of AcrB in wild-type drug-resistant Escherichia coli […] assessed as potentiation of levofloxacin-induced antimicrobial activity by measuring levofloxacin MIC at 8 ug/ml by checkerboard titration method (reference value: 0.063 ug/ml)
Escherichia coli [3] = experiment: Toxicity against AcrB deficient Escherichia coli AcrB lacking at 128 ug/ml; format: organism-based; details: in vivo
In short: (§1)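 MIC determination against wild-type resistant E. coli BW25113 and an isogenic acrB-deleted strain; highest concentration tested 128 mg/L.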

Escherichia coli [4] = experiment: Toxicity against wild-type drug-resistant Escherichia coli […] at 128 ug/ml; format: organism-based; details: in vivo; in short: as §1
[5] = target: T1, Multidrug efflux pump subunit AcrB (Escherichia coli (strain K12)); experiment: Inhibition of AcrB in wild-type drug-resistant Escherichia coli […] assessed as potentiation of erythromycin-induced antimicrobial activity by measuring erythromycin MIC at 64 ug/ml by checkerboard titration method (reference value: 64 ug/ml)
[6] = target: T1, Multidrug efflux pump subunit AcrB (Escherichia coli (strain K12)); experiment: Inhibition of AcrB in wild-type drug-resistant Escherichia coli […] assessed as potentiation of chloramphenicol-induced antimicrobial activity by measuring chloramphenicol MIC at 32 ug/ml by checkerboard titration method (Rvb =16 ug/ml)
[7] = target: T1, Multidrug efflux pump subunit AcrB (Escherichia coli (strain K12)); experiment: Inhibition of AcrB in wild-type drug-resistant Escherichia coli […] assessed as reduction in glucose-induced nile red efflux at 100 to 200 uM by fluorescence assay
In short: (§2)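 E. coli cells (wild-type resistant with active pump, acrB-deleted, or wild-type plus compound) preloaded with Nile Red before fluorescence recording. Efflux triggered at 100 s by adding 0.2% glucose. Fluorescence traces followed; experiments with different cell batches on three different days.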

[8] = target: T1, Multidrug efflux pump subunit AcrB (Escherichia coli (strain K12)); experiment: Inhibition of AcrB in wild-type drug-resistant Escherichia coli […] assessed as potentiation of tetraphenyl phosphonium chloride-induced antimicrobial activity by measuring tetraphenyl phosphonium chloride MIC at 16 ug/ml by checkerboard titration method (reference value: 1024 ug/ml)
[9] = target: T1, Multidrug efflux pump subunit AcrB (Escherichia coli (strain K12)); experiment: Inhibition of AcrB in wild-type drug-resistant Escherichia coli […] assessed as reduction in glucose-induced nile red efflux at 100 uM by fluorescence assay; in short: as §2
[10] = target: T1, Multidrug efflux pump subunit AcrB (Escherichia coli (strain K12)); experiment: Inhibition of AcrB in wild-type drug-resistant Escherichia coli […] assessed as reduction in glucose-induced nile red efflux at 50 uM by fluorescence assay; in short: as §2
[11] = target: T1, Multidrug efflux pump subunit AcrB (Escherichia coli (strain K12)); experiment: Inhibition of AcrB in wild-type drug-resistant Escherichia coli […] assessed as reduction in glucose-induced nile red efflux at 200 uM by fluorescence assay; in short: as §2
[12] = target: T1, Multidrug efflux pump subunit AcrB (Escherichia coli (strain K12)); experiment: Inhibition of AcrB in wild-type drug-resistant Escherichia coli […] assessed as reduction in glucose-induced nile red efflux at 500 uM by fluorescence assay; in short: as §2
Escherichia coli [13] = experiment: Disruption of Escherichia coli inner membrane integrity at 8 ug/ml after 10 mins by DiOC2(3) probe based fluorescence assay; format: ADME, organism-based; details: in vivo
In short: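 Bacterial suspensions pre-exposed to compound for 10 min, then DiOC2(3) added and fluorescence followed to plateau. Cells re-energized with 0.5% glucose; membrane potential (inside negative) read as fluorescence rise to plateau, then collapsed with the proton ionophore CCCP. Untreated cells run alongside.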

Escherichia coli [14] = experiment: Induction of Escherichia coli outer membrane permeabilization assessed as increase in nitrocefin hydrolysis at 8 ug/ml by spectroscopic method; format: organism-based
HeLa = experiment: Cytotoxicity against human HeLa cells after 48 hrs by MTT assay; format: cell-based
In short: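 MTT-based viability assay on human cervical cancer HeLa cells, 48 h exposure; IC50 derived.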

Escherichia coli [15] = experiment: Induction of Escherichia coli outer membrane permeabilization assessed as increase in nitrocefin hydrolysis at 32 ug/ml by spectroscopic method; format: organism-based
[16] = target: T1, Multidrug efflux pump subunit AcrB (Escherichia coli (strain K12)); experiment: Inhibition of AcrB in wild-type drug-resistant Escherichia coli […] assessed as potentiation of levofloxacin-induced antimicrobial activity by fold reduction in levofloxacin MIC at 16 to 32 ug/ml by checkerboard titration method relative to levofloxacin alone

| Structure (SMILES) | MIC [1] [µg/mL] | MIC [2] [µg/mL] | Activity (Escherichia coli [3]) | Activity (Escherichia coli [4]) | MIC [5] [µg/mL] | MIC [6] [µg/mL] | inhibition [7] | MIC [8] [µg/mL] | inhibition [9] | inhibition [10] | inhibition [11] | inhibition [12] [%] | Activity (Escherichia coli [13]) | Activity (Escherichia coli [14]) | IC50 (HeLa) [µg/mL] | Activity (Escherichia coli [15]) | fold change (FC) [16] |
| --- | --- | --- | --- | --- | --- | --- | --- | --- | --- | --- | --- | --- | --- | --- | --- | --- | --- |
| COc1cccc2cc3c(cc12)C(=O)N(C1CCCC1)C3=O | 16 | 0.063 | Non-Toxic | Non-Toxic | 16 | 16 | inactive | 1020 | – | – | – | – | – | – | – | – | – |
| COc1cccc2cc3c(cc12)C(=O)N(Cc1ccccc1)C3=O | 8 | 0.063 | Non-Toxic | Non-Toxic | 32 | 16 | – | 1020 | Active | – | – | – | – | – | – | – | – |
| COc1cccc2cc3c(cc12)C(=O)N(c1ccccc1Cl)C3=O | 16 | 0.063 | Non-Toxic | Non-Toxic | 64 | 16 | – | 1020 | – | Active | – | – | – | – | – | – | – |
| COc1cccc2cc3c(cc12)C(=O)N(C(C)C)C3=O | 8 | 0.063 | Non-Toxic | Non-Toxic | 32 | 8 | – | 1020 | – | – | Active | 100 | – | – | – | – | – |
| COc1ccc(CN2C(=O)c3cc4cccc(OC)c4cc3C2=O)cc1 | 16 | 0.063 | Non-Toxic | Non-Toxic | 32 | 16 | – | 1020 | Active | – | – | – | Non-Toxic | Non-Toxic | – | – | – |
| CCCCCN1C(=O)c2cc3cccc(OC)c3cc2C1=O | 4 | 0.063 | Non-Toxic | Non-Toxic | 32 | 8 | – | 1020 | Active | – | – | – | – | – | > 64 | – | – |
| CCCCCCN1C(=O)c2cc3cccc(OC)c3cc2C1=O | 8 | 0.063 | Non-Toxic | Non-Toxic | 16 | 16 | – | 1020 | – | 100% | – | – | – | – | – | – | – |
| COc1cccc2cc3c(cc12)C(=O)N(C)C3=O | 16 | 0.063 | Non-Toxic | Non-Toxic | 32 | 16 | – | 1020 | – | – | Active | 100 | – | – | – | Non-Toxic | – |
| COc1ccccc1CN1C(=O)c2cc3cccc(OC)c3cc2C1=O | 16 | 0.016 | Non-Toxic | Non-Toxic | 64 | 16 | – | 1020 | Active | – | – | – | – | – | > 64 | – | 16 |
| CCc1ccccc1N1C(=O)c2cc3cccc(OC)c3cc2C1=O | 8 | 0.063 | Non-Toxic | Non-Toxic | 64 | 16 | – | 1020 | – | Active | – | – | – | – | > 64 | – | – |

From ChEMBL document CHEMBL4422685, “Design, synthesis and evaluation of a series of 5-methoxy-2,3-naphthalimide derivatives as AcrB inhibitors for the reversal of bacterial resistance” (Bioorg Med Chem Lett, 2019)
